Results on six compounds are retold here after PMC3068019 (EMBO Molecular Medicine, 2010).

The test system of series [1] is PGC-1α mRNA, Q111 striatal cells. Nature of the series: PGC-1α mRNA by quantitative RT-PCR, Q111 cells. The class given is cell-based, mouse. The gist of the method: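 Total RNA (2 µg) from Q7/Q111 striatal cells, run either by TaqMan one-step RNA-to-Ct or by Superscript III reverse transcription followed by TaqMan gene expression assays on real-time PCR. Quantified by the delta-delta CT method, normalised to 18S […].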

For series [2], the system named is DNAJ (HSJ1b), striatal neurons. The note with it: ref Borrell-Pages et al, 2006, cited from earlier work.
Another series deals with Caenorhabditis elegans. The note with it: ref Borrell-Pages et al, 2006; cited from earlier work.
Another series deals with BDNF. The note with it: ref Borrell-Pages et al, 2006; cited from earlier work.
The subject of another series is Q111 cells. Nature of the series: 3-NP toxicity, LIVE/DEAD viability assay, Q111 cells. The class given is cell-based, mouse.
A further series relates to HD model mice. To be noted: ref Karpuj et al, 2002; Fox et al, 2004; cited from earlier work.
The subject of the next series is DNAJB10. The note with it: ref Karpuj et al, 2002; cited from earlier work.
A further series deals with glutathione. The note with it: ref Mao et al, 2006; cited from earlier work.
The subject of another series is Caspase. The note with it: ref Bailey & Johnson, 2006; Jeitner et al, 2005; cited from earlier work.
A further series has as its system PGC-1α. To be noted: ref Milnerwood et al, 2010; Okamoto et al, 2009; cited from earlier work.

Consider `CC(/C=C/C(=O)NO)=C\[C@@H](C)C(=O)c1ccc(N(C)C)cc1` [TSA, Trichostatin A], for which, in [1], the “effect on PGC-1α mRNA levels” value is “increased the mRNA levels of PGC-1α”.
For the compound `NCCS` [cysteamine], the DNAJB10 levels entry in [2] was “normalize DNAJB10 levels”. In series [2] (striatal neurons in vitro), the “DNAJ (HSJ1b) transcription and protein levels” value was “increased”. Besides, the “protection of worms from toxic effects of mhtt” value in the series with Caenorhabditis elegans is given as “protected worms”. In addition, the “trafficking of BDNF” value in the series on BDNF was “enhanced”.
With `O=C(O)CC[N+](=O)[O-]` [3-NP, 3-nitropropionic acid], the “toxicity of 3-NP, Q111 compared with Q7 cells” value with Q111 cells (3-NP 10 mM for 48 h) was “more toxic to Q111 cells than to Q7 cells”.
For the compound `NCCSSCCN` [cystamine], the “protection against 3-NP toxicity” value with Q111 cells (not shown, cell line not stated) was “protect against 3-NP toxicity”. For the same compound, the “neuroprotection in HD models” value with HD model mice is “neuroprotective”. For the same compound, the “DNAJB10 in treated mice” value in the series with DNAJB10 is recorded as “increased”. The glutathione levels entry in the series on glutathione is “increases levels of the versatile antioxidant glutathione”. Further, the caspase inhibition result in the series with Caspase is recorded as “caspase inhibition”.
Take `CC12CC3CC(C)(C1)CC(N)(C3)C2` [memantine]: the “transcriptional dysregulation of PGC-1α induced by extrasynaptic glutamate” value in the series with PGC-1α is on record as “appears to prevent transcriptional dysregulation of PGC-1α”.
`CCCC(=O)O` [NaBu, Sodium butyrate]: the “effect on PGC-1α mRNA levels” value in [1] is “increased the mRNA levels of PGC-1α”.
